# Results published in ChEMBL document CHEMBL4002590, “Design and Synthesis of a Pan-Janus Kinase Inhibitor Clinical Candidate (PF-06263276) Suitable for Inhaled and Topical Delivery for the Treatment of Inflammatory Diseases of the Lungs and Skin” (J Med Chem, 2017).
# Activity calls are given as the source filed them. The calls are words filed in the database; no cut-off is given here.
# What was measured:
# [1] = molecular target: Non-receptor tyrosine-protein kinase TYK2 (Homo sapiens, UniProt P29597); assay: Inhibition of Tyk2 (unknown origin) using peptide substrate preincubated for 60 mins followed by substrate addition and measured after 60 mins by microfluidic assay
# Procedure, shortened: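 Caliper microfluidic assay of peptide-substrate phosphorylation by the relevant JAK enzyme, run at 1 mM ATP; IC50 values are geometric means of at least three determinations.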
# Liver = assay: Metabolic stability in human liver microsomes assessed per mg protein; assay type: ADME, microsome
# Procedure, shortened: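 Metabolic stability measured as turnover in human liver microsomes.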
# [2] = Drug metabolism in human liver microsomes assessed as UGT-mediated compound glucuronidation per mg protein in presence of microsomal activator Brij58 and cofactor UDPGA; assay type: ADME
# Procedure, shortened: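 Human liver microsomes supplemented with the activator Brij58 and cofactor UDPGA, NADPH omitted, to measure phase II glucuronidation turnover.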
# [3] = molecular target: Tyrosine-protein kinase JAK2 (Homo sapiens, UniProt O60674); assay: Inhibition of JAK2 homodimer in human whole blood assessed as inhibition of GM-CSF induced STAT5 phosphorylation preincubated for 45 mins followed by GM-CSF addition and measured after 20 mins by flow cytometric analysis
# Tyrosine-protein kinase JAK2, sequence (O60674 whole entry): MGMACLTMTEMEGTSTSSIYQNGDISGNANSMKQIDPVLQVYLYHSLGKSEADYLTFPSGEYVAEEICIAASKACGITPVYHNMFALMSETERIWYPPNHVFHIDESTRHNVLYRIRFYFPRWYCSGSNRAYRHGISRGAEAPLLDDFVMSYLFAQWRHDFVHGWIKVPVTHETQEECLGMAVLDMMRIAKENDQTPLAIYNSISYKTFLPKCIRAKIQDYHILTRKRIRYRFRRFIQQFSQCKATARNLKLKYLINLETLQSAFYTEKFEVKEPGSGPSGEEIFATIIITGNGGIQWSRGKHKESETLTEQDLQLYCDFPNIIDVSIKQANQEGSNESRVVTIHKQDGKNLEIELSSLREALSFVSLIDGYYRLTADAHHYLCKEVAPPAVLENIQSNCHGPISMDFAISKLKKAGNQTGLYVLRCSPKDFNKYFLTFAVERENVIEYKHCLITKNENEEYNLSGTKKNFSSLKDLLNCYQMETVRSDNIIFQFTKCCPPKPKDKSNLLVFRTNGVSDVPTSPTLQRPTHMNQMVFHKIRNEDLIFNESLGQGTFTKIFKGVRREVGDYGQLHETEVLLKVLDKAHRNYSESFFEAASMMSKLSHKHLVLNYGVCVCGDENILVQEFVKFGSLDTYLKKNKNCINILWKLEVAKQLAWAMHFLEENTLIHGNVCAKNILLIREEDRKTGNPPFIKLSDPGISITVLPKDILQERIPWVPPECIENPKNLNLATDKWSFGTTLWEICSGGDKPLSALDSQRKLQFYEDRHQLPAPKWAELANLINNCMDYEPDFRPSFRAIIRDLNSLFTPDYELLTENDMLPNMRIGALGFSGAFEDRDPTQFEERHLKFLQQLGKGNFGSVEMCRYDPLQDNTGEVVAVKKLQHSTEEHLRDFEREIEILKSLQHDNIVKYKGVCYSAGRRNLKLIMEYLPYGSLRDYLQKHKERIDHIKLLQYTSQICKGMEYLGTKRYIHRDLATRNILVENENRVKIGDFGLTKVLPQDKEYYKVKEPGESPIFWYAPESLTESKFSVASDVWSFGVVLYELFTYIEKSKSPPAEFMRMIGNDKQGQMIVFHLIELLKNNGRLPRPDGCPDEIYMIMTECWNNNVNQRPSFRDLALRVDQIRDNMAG
# [4] = Volume of distribution at steady state in rat at 0.5 mg/kg, iv; assay type: ADME, organism-based; details: in vivo, read-out: Vdss
# Canis familiaris = assay: Unbound clearance in dog at 0.1 mg/kg, iv administered as 30 mins infusion; assay type: ADME, organism-based, Canis lupus familiaris; details: in vivo, 0.5 h
# [5] = Plasma protein binding in rat at 0.5 mg/kg, iv; assay type: ADME, organism-based; details: read-out: PPB
# [6] = Plasma protein binding in dog at 0.1 mg/kg, iv administered as 30 mins infusion; assay type: ADME, organism-based, Canis lupus familiaris; details: read-out: PPB
# Mus musculus [7] = assay: In vivo inhibition of JAK1/JAK2 in […] dosed Balb/c mouse assessed as inhibition of IL-6 induced STAT3 phosphorylation in lungs pretreated for 15 mins followed by IL-6 stimulation measured after 30 mins by ELISA; assay type: functional
# Procedure, shortened: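 Intratracheal dosing in mouse, then IL-6 given i.t.; phosphorylated STAT3 quantified in lung. Percent inhibition ± 95% CI from the difference in geometric means between vehicle/IL-6 and vehicle/saline groups; N = 6.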
# Mus musculus [8] = assay: In vivo inhibition of JAK2/TYK2 in Balb/c mouse model of IL-23 induced inflammation assessed as reduction of ear swelling pretreated topically as 4 % solution bid on ear for 12 consecutive days followed by IL-23 stimulation at 2 hrs post compound treatment on day 2, 4, 7, 9 and 11; assay type: functional
# Procedure, shortened: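 Mouse ear dermal model: compound applied topically as a 4% solution in propylene glycol 30, PEG400 30, dimethyl isosorbide 10, glycerin 25.9, BHA 0.1 (% wt/wt); repeated IL-23 ear injections, with ear swelling followed over 11 days.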
# Mus musculus [9] = assay: In vivo inhibition of JAK2 homodimer in Balb/c mouse assessed as inhibition of GM-CSF induced STAT5 phosphorylation in blood at 10 ug, it for 12 consecutive days; assay type: functional, organism-based
# Procedure, shortened: (§1)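 After i.t. dosing in mouse, GM-CSF-induced phosphorylated STAT5 measured in blood; percent inhibition ± 95% CI from geometric means versus vehicle groups; N = 3.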
# Mus musculus [10] = assay: In vivo inhibition of JAK2 homodimer in Balb/c mouse assessed as inhibition of GM-CSF induced STAT5 phosphorylation in blood at 100 ug, it for 12 consecutive days; assay type: functional; procedure, shortened: as §1
# [11] = molecular target: Tyrosine-protein kinase ABL1 (Homo sapiens) (UniProt P00519); assay: Inhibition of recombinant human Abl kinase expressed in insect cells at 10 uM using Ulight-TK peptide substrate after 30 mins by LANCE method
# Tyrosine-protein kinase ABL1 (Homo sapiens), sequence (P00519 whole entry): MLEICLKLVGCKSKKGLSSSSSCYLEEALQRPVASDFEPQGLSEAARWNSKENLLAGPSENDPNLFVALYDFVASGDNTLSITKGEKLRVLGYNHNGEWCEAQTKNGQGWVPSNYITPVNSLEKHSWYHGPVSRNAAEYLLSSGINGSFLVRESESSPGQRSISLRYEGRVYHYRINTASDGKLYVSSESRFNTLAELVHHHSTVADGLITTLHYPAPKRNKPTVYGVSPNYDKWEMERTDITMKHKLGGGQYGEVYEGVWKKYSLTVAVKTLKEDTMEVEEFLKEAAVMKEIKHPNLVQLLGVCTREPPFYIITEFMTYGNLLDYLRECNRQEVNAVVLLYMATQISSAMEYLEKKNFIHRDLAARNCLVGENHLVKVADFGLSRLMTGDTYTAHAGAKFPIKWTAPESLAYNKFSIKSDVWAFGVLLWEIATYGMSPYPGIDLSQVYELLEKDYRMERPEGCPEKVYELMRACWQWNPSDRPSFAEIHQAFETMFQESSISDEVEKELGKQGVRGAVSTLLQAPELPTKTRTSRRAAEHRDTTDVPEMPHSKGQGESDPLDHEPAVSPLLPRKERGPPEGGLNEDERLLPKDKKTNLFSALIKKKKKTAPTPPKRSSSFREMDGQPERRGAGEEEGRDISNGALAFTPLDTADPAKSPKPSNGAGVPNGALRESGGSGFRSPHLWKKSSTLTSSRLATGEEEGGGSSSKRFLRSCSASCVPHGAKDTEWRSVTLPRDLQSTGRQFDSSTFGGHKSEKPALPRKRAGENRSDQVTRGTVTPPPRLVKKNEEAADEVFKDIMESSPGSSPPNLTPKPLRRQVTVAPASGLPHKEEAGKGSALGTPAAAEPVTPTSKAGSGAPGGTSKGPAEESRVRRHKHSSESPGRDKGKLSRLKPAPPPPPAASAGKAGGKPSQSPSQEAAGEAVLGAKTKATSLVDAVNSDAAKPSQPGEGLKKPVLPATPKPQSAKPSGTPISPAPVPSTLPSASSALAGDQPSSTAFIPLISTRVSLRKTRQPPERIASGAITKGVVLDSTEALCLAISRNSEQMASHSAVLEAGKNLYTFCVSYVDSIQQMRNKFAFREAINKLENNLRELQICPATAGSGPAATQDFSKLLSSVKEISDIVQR
# Procedure, shortened: (§2)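 Single-point screen at 10 μM within a broad panel of radioligand binding and enzyme inhibition assays covering receptors, transporters, enzymes and ion channels.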
# [12] = molecular target: Acetylcholinesterase (Homo sapiens) (UniProt P22303); assay: Inhibition of recombinant human acetylcholinesterase expressed in HEK-293 cells at 10 uM using acetylthiocholine substrate after 30 mins by photometry; assay type: cell-based; procedure, shortened: as §2
# [13] = molecular target: Alpha-2B adrenergic receptor (Homo sapiens) (UniProt P18089); assay: Antagonist activity at recombinant human alpha 2B adrenergic receptor expressed in HEK293 cells assessed as inhibition of dexmedetomidine-induced cAMP accumulation at 10 uM after 30 mins by HTRF method; assay type: functional, cell-based
# Alpha-2B adrenergic receptor (Homo sapiens), sequence (P18089 whole entry): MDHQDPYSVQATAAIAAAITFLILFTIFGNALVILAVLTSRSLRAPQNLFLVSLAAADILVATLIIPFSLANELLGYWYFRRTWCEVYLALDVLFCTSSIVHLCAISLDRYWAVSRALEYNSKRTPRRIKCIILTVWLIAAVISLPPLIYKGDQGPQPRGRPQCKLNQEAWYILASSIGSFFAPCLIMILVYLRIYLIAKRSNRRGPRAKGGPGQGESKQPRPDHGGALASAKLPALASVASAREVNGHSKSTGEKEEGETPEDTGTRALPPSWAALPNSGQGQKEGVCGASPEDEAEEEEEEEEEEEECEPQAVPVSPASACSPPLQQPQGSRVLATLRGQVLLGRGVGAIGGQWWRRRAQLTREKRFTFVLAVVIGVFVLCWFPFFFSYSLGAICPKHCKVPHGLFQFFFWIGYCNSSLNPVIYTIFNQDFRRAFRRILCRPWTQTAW
# [14] = molecular target: Vascular endothelial growth factor receptor 2 (Homo sapiens) (UniProt P35968); assay: Inhibition of recombinant human KDR kinase expressed in insect Sf21 cells at 10 uM using Ulight-CAGAGAIETDKEYYTVKD as substrate after 60 mins by LANCE assay; procedure, shortened: as §2
# [15] = molecular target: Aurora kinase A (Homo sapiens) (UniProt O14965); assay: Inhibition of recombinant human AurA/Aur 2 kinase expressed in insect Sf21 cells at 10 uM using Ulight-RRRSLLE substrate after 15 mins by LANCE assay; procedure, shortened: as §2
# Aurora kinase A (Homo sapiens), sequence (O14965 whole entry): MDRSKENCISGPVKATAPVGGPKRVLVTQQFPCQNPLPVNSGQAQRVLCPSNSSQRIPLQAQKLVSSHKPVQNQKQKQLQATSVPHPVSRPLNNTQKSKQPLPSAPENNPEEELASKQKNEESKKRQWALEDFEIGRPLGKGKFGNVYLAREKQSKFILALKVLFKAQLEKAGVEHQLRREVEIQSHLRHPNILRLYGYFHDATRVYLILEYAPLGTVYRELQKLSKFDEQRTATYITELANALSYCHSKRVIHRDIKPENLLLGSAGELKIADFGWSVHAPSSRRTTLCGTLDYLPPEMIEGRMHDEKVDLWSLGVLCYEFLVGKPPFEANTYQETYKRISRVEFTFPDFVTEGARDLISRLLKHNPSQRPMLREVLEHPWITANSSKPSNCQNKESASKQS
# [16] = molecular target: Tyrosine-protein kinase Lck (Homo sapiens) (UniProt P06239); assay: Inhibition of recombinant human Lck kinase expressed in insect Sf21 cells at 10 uM using Ulight-Poly GAT[EAY(1:1:1)]n as substrate after 10 mins by LANCE assay; procedure, shortened: as §2
# Tyrosine-protein kinase Lck (Homo sapiens), sequence (P06239 2-509 limits assumed): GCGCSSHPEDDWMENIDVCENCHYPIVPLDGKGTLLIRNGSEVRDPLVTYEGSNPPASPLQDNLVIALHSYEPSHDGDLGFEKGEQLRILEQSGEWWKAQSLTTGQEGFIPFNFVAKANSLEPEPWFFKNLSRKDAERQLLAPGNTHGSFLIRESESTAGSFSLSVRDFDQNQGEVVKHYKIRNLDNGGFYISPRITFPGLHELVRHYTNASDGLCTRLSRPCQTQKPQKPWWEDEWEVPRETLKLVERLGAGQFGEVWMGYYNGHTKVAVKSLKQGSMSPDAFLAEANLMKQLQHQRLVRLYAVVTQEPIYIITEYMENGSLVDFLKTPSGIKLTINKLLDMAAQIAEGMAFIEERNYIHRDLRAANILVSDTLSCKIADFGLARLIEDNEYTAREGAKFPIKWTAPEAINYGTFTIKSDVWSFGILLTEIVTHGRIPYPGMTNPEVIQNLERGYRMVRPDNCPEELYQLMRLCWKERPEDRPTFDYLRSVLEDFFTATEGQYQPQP
# hERG (KCNH2) = hERG (KCNH2) (Homo sapiens, UniProt Q12809); assay: Inhibition of human ERG at 1 uM
# hERG (KCNH2), sequence (Q12809 whole entry): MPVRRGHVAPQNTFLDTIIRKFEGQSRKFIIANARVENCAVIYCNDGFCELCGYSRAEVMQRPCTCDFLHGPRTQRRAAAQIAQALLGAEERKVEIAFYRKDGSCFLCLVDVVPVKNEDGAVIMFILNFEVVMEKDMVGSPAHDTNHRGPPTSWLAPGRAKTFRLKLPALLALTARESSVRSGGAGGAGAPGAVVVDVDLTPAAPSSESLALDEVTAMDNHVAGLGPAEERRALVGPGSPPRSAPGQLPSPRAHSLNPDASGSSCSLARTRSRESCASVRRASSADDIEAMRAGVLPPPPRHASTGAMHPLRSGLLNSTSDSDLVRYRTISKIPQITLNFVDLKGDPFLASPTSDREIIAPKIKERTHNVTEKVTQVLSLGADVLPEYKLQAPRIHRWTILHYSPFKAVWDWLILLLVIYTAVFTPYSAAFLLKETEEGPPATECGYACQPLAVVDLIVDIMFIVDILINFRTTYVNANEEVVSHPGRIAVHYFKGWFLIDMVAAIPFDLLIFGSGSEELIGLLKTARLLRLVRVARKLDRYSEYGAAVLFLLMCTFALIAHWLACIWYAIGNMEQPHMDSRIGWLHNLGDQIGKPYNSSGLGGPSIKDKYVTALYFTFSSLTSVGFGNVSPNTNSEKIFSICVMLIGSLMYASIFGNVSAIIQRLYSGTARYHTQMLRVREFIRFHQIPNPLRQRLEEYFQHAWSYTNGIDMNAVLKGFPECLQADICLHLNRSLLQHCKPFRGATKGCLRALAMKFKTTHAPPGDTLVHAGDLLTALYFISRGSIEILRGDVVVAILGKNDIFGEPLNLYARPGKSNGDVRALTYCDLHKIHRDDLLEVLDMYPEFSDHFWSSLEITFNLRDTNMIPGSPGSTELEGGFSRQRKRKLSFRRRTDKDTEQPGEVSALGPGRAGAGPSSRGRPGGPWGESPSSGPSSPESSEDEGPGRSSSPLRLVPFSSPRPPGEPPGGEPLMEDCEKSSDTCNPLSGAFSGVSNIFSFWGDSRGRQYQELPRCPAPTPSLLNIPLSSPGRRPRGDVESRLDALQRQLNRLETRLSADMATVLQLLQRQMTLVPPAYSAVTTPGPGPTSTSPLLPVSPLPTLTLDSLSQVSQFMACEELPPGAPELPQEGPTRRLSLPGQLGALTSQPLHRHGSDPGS
# Procedure, shortened: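 hERG potassium current measured with compound at 1 μM.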
# Rattus norvegicus [17] = assay: Toxicity in iv dosed rat for 7 days; assay type: organism-based; details: in vivo, 168 h
# Procedure, shortened: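 Exploratory 7-day intravenous toxicology studies in rat and dog; margins expressed over total plasma AUC relative to projected exposure at a 200 μg human lung dose.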
# Rattus norvegicus [18] = assay: Genotoxicity in iv dosed rat after 7 days by peripheral blood micronucleus assay; assay type: toxicity, organism-based; details: in vivo, 168 h
# [19] = Chemical stability at room temperature up to 6 weeks; assay type: physicochemical; details: 1008 h
# Procedure, shortened: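 Crystalline solid stored at room temperature and at 40 °C/75% relative humidity for up to 6 weeks; chemical stability assessed.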
# Janus Kinase (JAK) = Janus Kinase (JAK) (Homo sapiens, UniProt P52333+P23458+O60674+P29597)
# JAK1/TYK2 (Homo sapiens) [20] = molecular target: T1, JAK1/TYK2 (Homo sapiens) (UniProt P23458+P29597)
# JAK1/TYK2 (Homo sapiens) [21] = molecular target: T1, JAK1/TYK2 (Homo sapiens); remark: listed apart in the source
# JAK3/JAK1 (Homo sapiens) = JAK3/JAK1 (Homo sapiens) (UniProt P52333+P23458)
smiles,measurement,setting,value
CCc1cc(O)c(F)cc1-c1ccc2c(-c3nc4c([nH]3)CCN(C(=O)c3cnc(N5CCCCC5)cn3)C4)n[nH]c2c1,IC50,[1],29.7 nM
same,Stability,Liver,101 µL/min
same,Drug metabolism,[2],129 µL/min
same,IC50,[3],5.2 µM
same,Vd,[4],0.8 L/kg
same,CL free,Canis familiaris,> 18000 mL/min/kg
same,fraction unbound,[5],≤ 0.001
same,fraction unbound at 0.5 h,[6],≤ 0.001
same,ED50,Mus musculus [7],3 µg
same,inhibition,Mus musculus [7],Dose-dependent effect
same,inhibition (INH),Mus musculus [8],48%
same,inhibition,Mus musculus [9],inactive
same,inhibition (INH),Mus musculus [10],<50%
same,inhibition,[11],> 50%
same,inhibition,[12],> 50%
same,inhibition,[13],> 50%
same,inhibition,[14],> 50%
same,inhibition,[15],> 50%
same,inhibition,[16],> 50%
same,inhibition at 1 µM,hERG (KCNH2),< 1%
same,Activity,Rattus norvegicus [17],Non-Toxic
same,Activity,Rattus norvegicus [18],Non-Toxic
same,Stability,[19],Stable
same,T1/2,Janus Kinase (JAK),> 6 h
same,fIC50,JAK1/TYK2 (Homo sapiens) [20],0.62 nM
same,fIC50,JAK1/TYK2 (Homo sapiens) [21],4.2 nM
same,fIC50,JAK3/JAK1 (Homo sapiens),1.8 nM
